In PubChem BioAssay:
The source made the active and inactive calls.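 How the source made its calls, unless noted: active means inhibition above 20% together with a positive visual image hit; inconclusive means visual image hit but inhibition not above 20%; inactive means no visual image hit.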

Columns and labels:
[1] = inhibitors of TNFa-induced NFkB p65 translocation, primary screen, imaging, HUVEC, MLSMR starter and 10KST1 sets (AID 438); details: HUVEC TNFa-induced p65 nuclear translocation; cell count: measured here: nuclei count (cytotoxicity indicator), at 2.08 µM; inhibition: at 2 µM, stronger effect = higher value, 0% TNFa-plus-vehicle, 100% no-TNFa wells;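 further: compound added about 3h40 before a 20 min TNFalpha stimulation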;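 on inhibition: signal is the nuclear over cytoplasmic p65 intensity ratio per well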
[2] = inhibitors of E-selectin induction by TNFa, primary screen, imaging, HUVEC, immunofluorescence, MLSMR starter and 10KST1 sets (AID 487;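 active means visually confirmed hit in the image check and inhibition above 20%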;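 on inhibition: signal is fraction of cell area covered by stained E-selectin grains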;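 on nuclei count: 100% = median nuclei count of all wells on the same plate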); details: HUVEC TNFalpha-induced E-selectin immunofluorescence imaging, at 2 µM; inhibition: stronger effect = higher value; nuclei count: measured here: cell number, toxicity
[3] = DUSP6 inhibitors restoring Erk phosphorylation by chemical complementation, primary imaging in DUSP6-transfected HeLa (AID 609;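 active means compounds giving at least 50% inhibition in the cell-based MKP-3 phosphatase rescue imaging test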;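 on inhibition: phospho-Erk level distribution per well compared with pooled transfected vehicle control wells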); details: HeLa MKP-3 transfected, phospho-Erk imaging KS statistic, at 10 µM, cells stimulated with TPA for 15 min
[4] = target: Dual specificity protein phosphatase 6 (Homo sapiens) (UniProt Q16828); assay: as above; details: HeLa MKP-3 transfected, phospho-Erk imaging KS statistic; at 10 µM; stronger effect = higher value; cells stimulated with TPA for 15 min
Chain of Dual specificity protein phosphatase 6 (Homo sapiens) (Q16828 whole entry, looked up): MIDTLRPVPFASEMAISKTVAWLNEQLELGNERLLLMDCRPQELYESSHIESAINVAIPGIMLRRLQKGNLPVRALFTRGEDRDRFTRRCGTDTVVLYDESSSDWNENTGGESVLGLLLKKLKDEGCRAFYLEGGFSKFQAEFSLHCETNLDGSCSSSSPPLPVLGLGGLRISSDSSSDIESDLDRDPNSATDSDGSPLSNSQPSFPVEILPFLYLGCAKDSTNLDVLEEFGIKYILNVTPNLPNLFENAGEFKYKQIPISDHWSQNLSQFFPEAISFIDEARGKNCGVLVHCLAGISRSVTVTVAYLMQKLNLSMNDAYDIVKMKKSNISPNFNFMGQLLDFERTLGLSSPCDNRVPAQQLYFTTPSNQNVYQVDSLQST

[5] = target: Voltage-gated potassium channel subunit beta-2 (Rattus norvegicus) (UniProt P62483); assay: KvBeta enzyme negative modulators, primary screen, biochemical, NADPH fluorescence (AID 622;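 active means fluorescence slope higher than the sample average by over 3 SD, cut at about -0.22 in these data, passing the limit was not always enough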;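 further: slope of raw intensity against log time taken from 70 to 1610 s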); details: recombinant KvBeta, 4-cyanobenzaldehyde reduction, at 10 µM, stronger effect = higher value
Chain of Voltage-gated potassium channel subunit beta-2 (Rattus norvegicus) (P62483 whole entry, looked up): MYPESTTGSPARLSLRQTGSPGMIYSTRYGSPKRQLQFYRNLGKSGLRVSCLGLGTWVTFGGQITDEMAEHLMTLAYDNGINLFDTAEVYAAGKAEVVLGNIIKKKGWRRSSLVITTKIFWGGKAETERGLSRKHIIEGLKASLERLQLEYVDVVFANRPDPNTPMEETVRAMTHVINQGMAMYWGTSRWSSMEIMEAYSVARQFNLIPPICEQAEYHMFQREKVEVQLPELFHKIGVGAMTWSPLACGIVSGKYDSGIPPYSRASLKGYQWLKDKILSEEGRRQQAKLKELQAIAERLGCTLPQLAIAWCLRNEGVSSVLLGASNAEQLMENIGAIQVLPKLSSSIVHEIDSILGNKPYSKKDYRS

[6] = target: Voltage-gated potassium channel subunit beta-2 (Rattus norvegicus) (UniProt P62483); assay: KvBeta positive modulators, primary screen, biochemical, NADPH fluorescence (AID 623;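 active means NADPH fluorescence slope more negative than the mean of all samples by about 3 SD, 99.7% confidence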;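 further: fluorescence intensity change per second fitted from 20 to 320 s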); details: Recombinant KvBeta, NADPH fluorescence decrease slope, 10 min; at 10 µM; stronger effect = lower value
[7] = target: Muscarinic acetylcholine receptor M4 (Homo sapiens) (UniProt P08173); assay: compounds altering M4/GIRK thallium flux, either direction, primary screen, M4 allosteric agonist project, cell-based, HEK293 M4/GIRK, BTC-AM (AID 625;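 active means fluorescence slope after compound addition differing from the mean of all tested samples at 99.7% confidence, mostly higher but some lower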;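 further: thallium influx through GIRK channels coupled to M4 in HEK293 cells with BTC-AM dye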); details: at 10 µM, actives lie on both sides
Chain of Muscarinic acetylcholine receptor M4 (Homo sapiens) (P08173 whole entry, looked up): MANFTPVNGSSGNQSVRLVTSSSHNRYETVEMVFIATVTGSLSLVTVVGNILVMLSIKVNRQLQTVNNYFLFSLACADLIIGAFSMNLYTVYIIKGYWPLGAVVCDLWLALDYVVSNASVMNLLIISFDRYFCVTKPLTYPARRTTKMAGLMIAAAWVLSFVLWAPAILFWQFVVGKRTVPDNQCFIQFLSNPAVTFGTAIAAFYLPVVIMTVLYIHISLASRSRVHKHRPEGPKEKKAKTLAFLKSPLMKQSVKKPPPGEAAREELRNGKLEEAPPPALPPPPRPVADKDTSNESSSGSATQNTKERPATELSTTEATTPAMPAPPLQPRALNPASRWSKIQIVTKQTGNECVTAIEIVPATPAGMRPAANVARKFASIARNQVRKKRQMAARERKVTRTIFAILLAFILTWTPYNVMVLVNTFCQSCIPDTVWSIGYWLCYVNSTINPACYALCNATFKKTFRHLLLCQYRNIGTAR
Summary of the method: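 Material: HEK293 cells with M4 receptor and GIRK channels; Times: cells overnight at 37 °C, BTC-AM loading 1 h, reads 2 min total; Technique: kinetic BTC-AM fluorescence sampled at 1 Hz, 10 s pre-addition baseline; Read-out basis: slope over 15–24 s of trace normalized to starting intensity; Controls: carbachol positive, DMSO negative.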

[8] = inhibitors of larval lipid processing in zebrafish, primary screen, whole organism, PED6 fluorescence, gall bladder and intestine (AID 686;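 active means a full or partial loss of lipid-probe fluorescence in the fish gall bladder, intestine or both, judged by eye; inactive means no fluorescence loss, or compound toxic to the fish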;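 further: larvae 5 to 7 days old with five fish per well; signal comes from phospholipase A2 cleavage of quenched PED6 carried via bile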); details: Zebrafish larvae PED6 lipid processing, fluorescence scoring; screened at 20 µM (by protocol)
Summary of the method: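 Incubation: overnight exposure of larvae to compound plus PED6 / Test system: live zebrafish larvae aged 5-7 days, whole organism / Amount: 5 larvae per well / Read-out basis: visual per-well fluorescence inhibition score / Signal: visual fluorescence microscopy scoring of gall bladder, gut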

[9] = inhibitors of Chlamydomonas gravitaxis, primary screen, whole organism, Chlamydomonas reinhardtii, WT vs cilia-less mutant, absorbance, 96-well (AID 463189;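 active means inhibition at or above 50% relative to wild type and mutant plate controls; inactive means inhibition below 50%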;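 further: 0% = wild type cc124 cells in DMSO and 100% = ciliumless bld1 mutant cells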); details: OD600 absorbance, 2 days, at 10 µM, stronger effect = higher value
[10] = measured here: cell density z-score
[11] = measured here: nuclear c-Myc green intensity z-score
[12] = measured here: nuclear pErk red intensity z-score, stronger effect = higher value

| SMILES | cell count [1] | inhibition [1] | inhibition [2] | nuclei count [2] | z-score [3, 10] | z-score [3, 11] | z-score [3, 12] | inhibition [4] | fluorescence slope [5] | NADPH fluorescence slope [6] | fluorescence slope [7] | outcome [8] | inhibition [9] |
| --- | --- | --- | --- | --- | --- | --- | --- | --- | --- | --- | --- | --- | --- |
| COc1ccc(CC(=O)n2c(CC#N)nc3ccccc32)cc1OC | 598 | -10.9% (inactive) | -32.4% (inactive) | 112% | -0.393 | -2.03 | 0.813 | -0.233% (inactive) | -0.465 (inactive) | -3.6e-05 (inactive) | 0.00563 (inactive) | inactive | 9.22% (inactive) |
| CN(C)C(=O)COn1c(SCC(=O)N(C)C)nc2ccccc2c1=O | 739 | 2% (inactive) | -47.5% (inactive) | 191% | -0.833 | -0.176 | 1.1 | 0.671% (inactive) | -0.428 (inactive) | -3.4e-05 (inactive) | 0.00719 (inactive) | inactive | 0.936% (inactive) |
| CN1CCc2c(c3c(n2C)CCN(C)[C@@H]3c2cccnc2)[C@H]1c1cccnc1 | 406 | -15.1% (inactive) | -320% (inactive) | 159% | 0.329 | -0.347 | 0.296 | 15.4% (inactive) | -0.478 (inactive) | -5.4e-05 (inactive) | 0.00388 (inactive) | inactive; toxic | 5.73% (inactive) |
| CCCCOC(=O)CSC1=C(C#N)C(c2ccc3c(c2)OCO3)CC(=O)N1 (stereo unspecified) | 650 | -12.5% (inactive) | -163% (inactive) | 155% | 1.99 | 0.113 | -0.175 | 8.31% (inactive) | -0.5 (inactive) | -8.3e-05 (inactive) | 0.00598 (inactive) | inactive | 4.75% (inactive) |
| CC(C)c1nc(N2CCOCC2)c(C#N)c2c1COC(C)(C)C2 | 535 | -5.2% (inactive) | -79.8% (inactive) | 110% | 0.188 | -0.524 | -1.28 | -9.53% (inactive) | -0.424 (inactive) | 4.6e-06 (inactive) | 0.00516 (inactive) | inactive | -30% (inactive) |
| CCNC(=O)COn1c(SCC(=O)NCC)nc2ccccc2c1=O | 763 | 2.9% (inactive) | 10% (inactive) | 174% | 0.564 | 0.056 | 0.704 | -4.7% (inactive) | -0.443 (inactive) | -4.1e-05 (inactive) | 0.00588 (inactive) | inactive | -4.94% (inactive) |
| O=C(O)c1ccnc(C(=O)O)c1 | 585 | -4.6% (inactive) | -82% (inactive) | 145% | 0.403 | 0.277 | 1 | -4.59% (inactive) | -0.434 (inactive) | -0.000101 (inactive) | 0.00626 (inactive) | inactive | 24.1% (inactive) |
| CC(C)(C)C1=Nn2c(nnc2C2CCCCC2)SC1 | 802 | -5.9% (inactive) | -150% (inactive) | 189% | 0.781 | 1.46 | 0.611 | 2.46% (inactive) | -0.452 (inactive) | -7.5e-05 (inactive) | 0.00451 (inactive) | inactive | 3.81% (inactive) |
| CC1(C)Cc2c(c(N3CCOCC3)nc3sc4c(NCc5ccco5)nnnc4c23)CS1 | 504 | -8.4% (inactive) | -6.5% (inactive) | 116% | 1.05 | -0.977 | 0.343 | 19.8% (inactive) | -0.419 (inactive) | -5e-06 (inactive) | 0.00933 (inactive) | inactive | 15.9% (inactive) |
| Cc1ccc(S(=O)(=O)N(CC(O)CN2CCOCC2)c2cc(Cl)ccc2Cl)cc1 (stereo unspecified) | 597 | -2.7% (inactive) | -35% (inactive) | 112% | -0.865 | 1.14 | 0.263 | 7.42% (inactive) | -0.403 (inactive) | -2.9e-05 (inactive) | 0.00509 (inactive) | inactive | -2.19% (inactive) |
| CCCc1nnc(NC(=O)Nc2ccccc2OC)s1 | 618 | -9.4% (inactive) | 14.1% (inactive) | 100% | 1.95 | 0.159 | -0.528 | 42.6% (inactive) | -0.515 (inactive) | -4.1e-05 (inactive) | 0.0109 (inactive) | inactive | -5.69% (inactive) |
| COc1ccc(CN(C)CCc2ccccn2)c(OC)c1OC | 494 | -4.5% (inactive) | -90.8% (inactive) | 151% | -1.25 | -0.772 | 0.512 | -3.95% (inactive) | -0.419 (inactive) | -3.4e-05 (inactive) | 0.00521 (inactive) | inactive | 18.3% (inactive) |
| Cc1cc(C)n(CC2CC(=O)N(c3cc(Cl)cc(Cl)c3)C2=O)n1 (stereo unspecified) | 656 | 50.4% (active) | -80.7% (inactive) | 103% | -0.905 | 0.888 | -1.76 | -9.53% (inactive) | -0.548 (inactive) | -7.9e-05 (inactive) | 0.00628 (inactive) | inactive | 10.7% (inactive) |
| COC(=O)CSc1nc(N)nc(C)c1Br | 688 | -10% (inactive) | 23.8% (inactive) | 150% | 0.424 | 0.473 | 0.0816 | -3.95% (inactive) | -0.429 (inactive) | -3.4e-05 (inactive) | 0.00418 (inactive) | inactive | -4.73% (inactive) |
| O=C(CN1C2=NCCN2c2ccccc21)N1CCOCC1 | 629 | 11% (inactive) | -7.9% (inactive) | 115% | 0.036 | -0.429 | -0.703 | -7.67% (inactive) | -0.447 (inactive) | -4.9e-05 (inactive) | 0.00508 (inactive) | inactive | -8.14% (inactive) |
| CCc1cc(=O)oc2cc(C)c(CN3CCCC(C)C3)c(O)c12 (stereo unspecified) | 539 | -7.1% (inactive) | -2.7% (inactive) | 109% | 1.56 | 0.423 | -0.74 | 12.7% (inactive) | -0.486 (inactive) | -2.8e-05 (inactive) | 0.00473 (inactive) | inactive | -8.79% (inactive) |
| Cc1nn2cnc3sc4c(c3c2nc1=O)CCCC4 | 535 | -9.5% (inactive) | -186% (inactive) | 145% | 0.522 | -0.702 | -1.01 | 13.9% (inactive) | -0.364 (inactive) | -2.5e-05 (inactive) | 0.00519 (inactive) | inactive | 19.9% (inactive) |
| Clc1ccc(-n2ncc3c(NCc4ccccn4)ncnc32)cc1 | 537 | -14.9% (inactive) | 6.6% (inactive) | 106% | -1.8 | 2.08 | -1.64 | 1.42% (inactive) | -0.374 (inactive) | 5.6e-06 (inactive) | 0.0062 (inactive) | inactive | 0.96% (inactive) |
| N#C/C(=C\c1c(N2CCC(C(N)=O)CC2)nc2ccccn2c1=O)S(=O)(=O)c1ccccc1 | 444 | -3.7% (inactive) | -112% (inactive) | 144% | 1.56 | -0.902 | -1.07 | 12.7% (inactive) | -0.423 (inactive) | -2.9e-05 (inactive) | 0.00437 (inactive) | inactive | 4.15% (inactive) |
| Cc1cc(C)nc(N(C#N)CN2C(=O)c3ccccc3C2=O)n1 | 629 | 6.2% (inactive) | 26.6% (inactive) | 107% | -0.879 | 0.404 | -0.916 | -9.53% (inactive) | -0.523 (inactive) | -3.9e-05 (inactive) | 0.00446 (inactive) | inactive | 30.7% (inactive) |
| CCCCOC(=O)CCc1nc2ccccc2[nH]1 | 716 | -2.4% (inactive) | -50.5% (inactive) | 195% | -0.361 | 0.108 | 1.13 | -3.97% (inactive) | -0.484 (inactive) | -5.5e-05 (inactive) | 0.00514 (inactive) | inactive | 8.4% (inactive) |
| Cc1nc(SCC(=O)Nc2ccc3c(c2)OCO3)c(C#N)c2c1CCCC2 | 490 | 1.3% (inactive) | -215% (inactive) | 145% | -0.268 | -1.41 | 0.298 | 9.37% (inactive) | -0.472 (inactive) | -4e-05 (inactive) | 0.00555 (inactive) | inactive | 19.8% (inactive) |
| CCn1c(SCC(=O)NC2CCCCC2C)nnc1-c1ccc(OC)cc1 (stereo unspecified) | 430 | -4.4% (inactive) | -37.9% (inactive) | 149% | -0.0183 | 0.142 | 0.845 | 7.73% (inactive) | -0.45 (inactive) | -0.000123 (inactive) | 0.00502 (inactive) | inactive | -4.06% (inactive) |
| Nc1nc2n(n1)C(c1cccs1)CC(c1ccc(F)cc1)N2 (stereo unspecified) | 385 | 5.4% (inactive) | -40.7% (inactive) | 141% | 0.349 | 0.295 | -0.128 | 5.65% (inactive) | -0.436 (inactive) | -0.000111 (inactive) | 0.00473 (inactive) | inactive | 0.994% (inactive) |
| Cc1nnc2n(-c3ccccc3)c(=O)c3c4c(sc3n12)COC(C)(C)C4 | 526 | -14.8% (inactive) | -32.4% (inactive) | 98.4% | 0.218 | -0.0554 | -0.749 | 24% (inactive) | -0.48 (inactive) | 2.3e-05 (inactive) | 0.00589 (inactive) | inactive | 38.4% (inactive) |
| Cn1ncc2nc[nH]c(=O)c21 | 709 | 2% (inactive) | -49.9% (inactive) | 110% | -0.739 | -0.543 | 1.26 | 5.95% (inactive) | -0.579 (inactive) | -3.5e-05 (inactive) | 0.006 (inactive) | inactive | 30.9% (inactive) |
| CCCCCSc1nc(N2CCOCC2)c2c(c1C#N)CC(C)(C)OC2 | 527 | -4.1% (inactive) | 47.4% (inactive) | 82.5% | -0.00236 | 0.148 | -1.7 | -11.4% (inactive) | -0.426 (inactive) | 1.5e-05 (inactive) | 0.00771 (inactive) | inactive | 16.6% (inactive) |
